Screening results deposited in PubChem BioAssay by The Scripps Research Institute Molecular Screening Center.
OX1R antag-1 = antagonists of human orexin 1 receptor (OX1R); Orexin/Hypocretin receptor type 1 (Homo sapiens), O43613; OX1R-expressing cells, FRET antagonist read-out; inhibition, % at 6.6 µM; 330,000 tested, 1.8% active; in the data active = inhibition mostly above about 38%, no sharp cut-off; inactive = mostly below about 40%;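 also: 0% = agonist challenge alone and 100% = reference antagonist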
GPR7 antag = GPR7 receptor antagonists, primary screen, cell-based, fluorescence, single concentration | inhibition, % at 4.4 µM | 290,000 tested, 1.1% active | GPR7-expressing cells, fluorescence antagonist assay | Neuropeptides B/W receptor type 1 (Homo sapiens), P48145; in the data active = inhibition above about 16%, passing the limit was not always enough;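 also: cells stimulated with the agonist NPW; 0% = agonist with vehicle and 100% = vehicle without agonist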
Target sequence (P48145 whole entry, looked up): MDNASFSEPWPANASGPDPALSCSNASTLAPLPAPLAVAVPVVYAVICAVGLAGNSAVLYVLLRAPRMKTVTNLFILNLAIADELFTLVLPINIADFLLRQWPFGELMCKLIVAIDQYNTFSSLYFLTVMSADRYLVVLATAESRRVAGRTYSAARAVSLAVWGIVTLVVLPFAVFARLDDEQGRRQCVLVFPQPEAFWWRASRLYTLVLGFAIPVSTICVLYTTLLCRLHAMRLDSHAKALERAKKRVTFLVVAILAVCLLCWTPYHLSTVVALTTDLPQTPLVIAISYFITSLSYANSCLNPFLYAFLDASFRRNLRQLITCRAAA
CHO parental Ca = ATP-evoked calcium signal inhibitors, parental CHO, primary screen, counter-screen for OX1R antagonist project, cell-based, fluorescence, Fluo-8 calcium dye; inhibition, % at 5.6 µM; AID 463079, 2010; parental CHO-K1, ATP-induced calcium, Fluo-8 fluorescence; 330,000 tested, 0.63% active;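 active = inhibition above that plate's mean sample inhibition plus 3 SD, cut at about 26% in these data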;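 also: 0% = ATP-challenged DMSO wells and 100% = DMSO wells without ATP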
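material = parental CHO cells | also added = ATP as calcium-mobilizing challenge | dosing = single point at 5.6 µM | detection = intracellular calcium via Fluo-8 no-wash fluorescent dye | read-out = % inhibition | benchmarks = low control ATP plus DMSO, high control DMSO only | repeats = one well per compound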
TAAR1 ag = human TAAR1 agonists, primary screen, Fluo-8 calcium fluorescence, CHO RD-HGA16 cells; 360,000 tested, 0.99% active; vehicle wells 0%, saturating PEA agonist 100%; Trace amine-associated receptor 1 (Homo sapiens), Q96RJ0; activation, % at 3 µM;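 active = activation above the mean activation of all test compounds in the run plus 3 SD, cut at about 38% in these data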
Target sequence (Q96RJ0 whole entry, looked up): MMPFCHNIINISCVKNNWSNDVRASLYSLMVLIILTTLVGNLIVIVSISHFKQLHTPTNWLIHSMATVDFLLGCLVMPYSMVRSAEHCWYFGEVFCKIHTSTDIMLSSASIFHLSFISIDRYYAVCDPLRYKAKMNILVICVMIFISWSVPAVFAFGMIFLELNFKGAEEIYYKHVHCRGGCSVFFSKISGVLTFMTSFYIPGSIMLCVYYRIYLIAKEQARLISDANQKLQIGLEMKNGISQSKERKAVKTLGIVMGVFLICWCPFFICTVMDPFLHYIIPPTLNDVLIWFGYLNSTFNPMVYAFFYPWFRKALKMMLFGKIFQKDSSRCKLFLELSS
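Repeats: no replicates (n 1) | Material: CHO-derived RD-HGA16 cells with stable Gα16 and human TAAR1 | Technique: Kinetic Fluo-8 calcium fluorescence | Schedule: 17-24 h seeding, 75 min 37 °C dye, 30 min RT | Evaluation: % activation from peak over basal fluorescence ratio, DMSO-to-PEA scaled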
TAAR1 antagonist = human TAAR1 antagonists, primary screen, Fluo-8 calcium fluorescence, CHO RD-HGA16 cells; Trace amine-associated receptor 1 (Homo sapiens), Q96RJ0; 360,000 tested, 1.5% active; AID 624466, 2012; antagonist; inhibition, % at 3 µM;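 active = inhibition above a per-plate cutoff, the mean inhibition of test compounds on that plate plus 3 SD, cut at about 49% in these data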;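 also: 0% = DMSO plus EC80 beta-PEA response and 100% = DMSO alone without agonist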
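System: RD-HGA16 CHO cells with stable hTAAR1 and Gα16 | Probe or stimulus: EC80 β-phenethylamine stimulus | Dosing: 3 µM, single point | Times: Dye loading 75 min at 37 °C, then 30 min room temperature | Measured by: Fluo-8 calcium-sensitive fluorescence | Read-out basis: % inhibition of agonist calcium response | Replicates: n of 1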
OX1R antag-2 = OX1R (HCRTR1) antagonists, primary screen, fluorescence, CHO/OX1R cells, Fluo-8 calcium, orexin A | inhibition, % at 5 µM | Orexin/Hypocretin receptor type 1 (Homo sapiens), O43613 | AID 434989, 2010 | Fluo-8 calcium fluorescence | 330,000 tested, 0.43% active;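 active = inhibition above its plate's threshold, mean inhibition of all tested compounds on the plate plus 3 SD, cut at about 37% in these data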;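 also: 0% = orexin A challenge wells and 100% = SB-334867-A antagonist wells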
An asterisk follows results filed as active; x = not tested or not shown. Only some compounds are listed: those with a hit (about 4.6% of all), similar ones and a draw of the others.

SMILES	OX1R antag-1	GPR7 antag	CHO parental Ca	TAAR1 ag	TAAR1 antagonist	OX1R antag-2
Cc1ccc(CNC(=O)C2CCCN(S(=O)(=O)c3c(C)[nH]c(=O)[nH]c3=O)C2)cc1 (centres undefined)	4.3	-11.4	-13.2	0.4	-3.8	-17.6
COCOCCn1cc(CN2CCS(=O)(=O)N(Cc3ccc(-c4ccc(Cl)cc4)cc3)C(CC(C)C)C2=O)nn1 (centres undefined)	x	x	x	4.6	23.6	x
O=C(Nc1ccc(S(=O)(=O)N2CCCC2)cc1)c1ccc([N+](=O)[O-])o1	34.2*	x	-4.2	x	x	-5.8
C=CCNC(=S)N/N=C/c1ccc(-c2ccc(Cl)cc2Cl)o1	5.0	x	-16.1	13.3	-18.9	-32.3
OCCSc1nc(-c2ccccc2)nc2ccc(F)cc12	47.2*	-6.6	-16.8	3.2	-12.1	-15.0
COc1ccc(NC(=O)CS(=O)(=O)Cc2ccccc2)c([N+](=O)[O-])c1	50.5*	-4.8	-18.2	0.1	-3.6	-27.0
COc1ccccc1Nc1ncc(C(=O)N2CCC(C(N)=O)CC2)c2ccccc12	13.2	-15.1	-5.9	10.2	11.3	-7.5
COC(=O)c1ccc(/C=N/OCC(=O)NCCc2ccc(OC)c(OC)c2)cc1	45.0*	-4.0	-14.2	19.8	-7.6	1.6
CC(C)COC(=O)N1CCCCC1c1cc(C(=O)NCc2ccc(F)cc2)no1 (centres undefined)	x	x	x	0.3	-3.0	x
CC(C(=O)NC1C=CS(=O)(=O)C1)N1C(=O)/C(=C/c2ccc(Cl)cc2)SC1=S (centres undefined)	12.3	10.8	3.8	6.4	-9.1	-2.4
CC1CC(C)(C)CC2(C1)NC(=O)N(CC(=O)OCc1ccc(Br)cc1)C2=O (centres undefined)	-3.5	x	-9.9	41.3*	22.7	-30.8
CCN1C(=O)C(CC(=O)Nc2ccc(OC)cc2)N(CCc2ccc(OC)cc2)C1=S (centres undefined)	0.3	1.7	-23.6	27.9	51.5*	10.7
O=C(NN1CC(C(=O)OCc2ccccc2F)CC1=O)c1ccccc1 (centres undefined)	19.3	-14.6	0.7	2.7	-14.5	-13.8
O=C(CN(c1ccccc1)S(=O)(=O)c1ccccc1)NCCSCc1ccco1	56.6*	-7.2	-12.1	6.4	25.5	-7.8
CCCCC1(C)OC(=O)C(=Cc2ccc(N(CC)CC)cc2)C(=O)O1 (centres undefined)	19.4	-8.9	3.8	45.9*	19.4	-3.5
CN(C)c1c([N+](=O)[O-])cc2[nH]c(=O)[nH]c2c1[N+](=O)[O-]	41.7*	-8.1	1.1	4.8	3.6	8.8
O=[n+]1c2c(n([O-])c3cc(F)c(N4CCCC4)cc31)CCCC2	52.5*	-5.7	4.6	20.1	8.1	-0.3
N#Cc1ccc(CN2CCN(C(=O)CCNS(=O)(=O)c3ccc(F)c(F)c3)CC2)cc1	-0.6	x	-5.2	2.5	16.0	-18.9
COc1ccc(-c2cn[nH]c2-c2ccc(OCc3ccc([N+](=O)[O-])cc3)cc2O)cc1OC	29.9	0.0	-5.8	-0.5	28.5	5.2
CC(C)Cc1ccc(C(C)CC2=CCC(CN(C)C)C2=O)cc1 (centres undefined)	x	x	x	3.4	50.7*	x
C[C@H](O)C#Cc1ccc2c(c1)O[C@@H](CN(C)Cc1ccc(-c3ccccc3)cc1)[C@H](C)CN([C@@H](C)CO)S2(=O)=O	x	x	x	5.8	51.1*	x
c1ccc(Nc2nc(-c3ccccn3)cs2)cc1	76.6*	-0.7	-24.3	6.3	-2.6	-14.7
CC1CCN(S(=O)(=O)c2ccc3nc(-c4ccccn4)cc(C(=O)NCCN(C)Cc4ccccc4)c3c2)CC1	x	-13.5	x	2.5	-16.8	x
COc1ccc(OC)c(NC(=O)C(=O)NNC(=O)C23CC4CC(CC(C4)C2)C3)c1	26.6	-4.1	-9.1	53.7*	-19.1	-7.5
COc1cccc(CNC23CC4CC(CC(C4)C2)C3)c1OCc1ccccc1	12.5	39.1*	8.8	13.5	-16.4	-24.5
SMILES	OX1R antag-1	GPR7 antag	CHO parental Ca	TAAR1 ag	TAAR1 antagonist	OX1R antag-2
CC(=O)N1CCOc2ccc(S(=O)(=O)N3CCC(C(=O)Nc4ccc(F)cc4)CC3)cc21	12.1	1.5	-3.4	4.6	4.9	-30.5
O=C(CNc1cc([N+](=O)[O-])ccc1NCCO)Nc1cccc(S(=O)(=O)N2CCCCC2)c1	8.0	x	-4.5	2.1	-5.9	-4.7
CCOc1nc(Nc2ccc(OC)c(Cl)c2)nc(OCC)n1	12.1	-2.0	-19.9	8.8	-3.9	-32.0
COc1ccc(S(=O)(=O)NC(=O)C2(C)CCN2C(=O)C2(c3ccccc3)CC2)cc1 (centres undefined)	x	x	x	-0.2	-6.2	x
O=C(CSc1ncnc2c1cnn2-c1ccccc1)Nc1ccccc1	10.6	-9.7	5.1	39.5*	46.4	-4.0
Cc1nc(N2CCN(c3ccccn3)CC2)c2c(C)c(C(=O)Nc3c(F)cc(F)cc3Br)sc2n1	17.3	10.7	-11.1	2.7	57.1*	-28.5
COc1ccc(S(=O)(=O)Cc2ccc(C(=O)N3CCN(c4cc(Cl)ccc4C)CC3)o2)cc1	6.4	-10.7	2.4	1.2	48.8*	-18.6
CC1(C(=O)NS(=O)(=O)c2ccc(C#N)cc2)CCN1C(=O)c1cccc2ccccc12 (centres undefined)	x	x	x	0.5	-6.9	x
CC(=O)Nc1ccc(/C=C(\C#N)C(=O)NC2CCCCC2C)cc1 (centres undefined)	22.0	20.1*	-5.1	5.7	6.4	-25.0
COc1ccc(NC(=O)Cn2c3ccccc3c3nc4n(c(=O)c32)CCS4)cc1	73.8*	5.0	-5.2	1.8	-18.8	4.1
CCC(=O)c1ccc(OCC(=O)N2CCN(S(=O)(=O)c3ccc(Cl)s3)CC2)cc1	10.2	x	-16.9	10.0	-16.6	-6.0
CCOC(=O)N1CCC(NC(=O)CN2C(=O)C(CC)Oc3ccc(C)cc32)CC1 (centres undefined)	13.9	-10.5	-14.6	0.4	-41.9	-21.4
N=c1c(C(=O)NCC2CCCO2)cc2c(=O)n3ccccc3nc2n1Cc1cccnc1 (centres undefined)	73.0*	-4.7	2.1	0.3	-0.5	-2.6
COCCNc1nc(NCCN2CCNC2=O)c2sccc2n1	x	x	x	-0.2	15.1	x
CN(C)CCCN(C(=O)CCc1ccccc1)c1nc2c(F)cccc2s1	11.0	20.6*	-20.1	14.4	-8.8	-28.1
Cc1ccc(S(=O)(=O)N2CC3(O)CN(C(=O)OC(C)C)N(C(=O)OC(C)C)CC3(OC(=O)NCc3ccccc3F)C2)cc1 (centres undefined)	x	x	x	9.0	59.7*	x
Cc1nc2ccccc2c(=O)n1-c1cccc(NC(=O)c2cccs2)c1	23.7	x	-12.8	-1.2	-28.1	-19.3
c1ccc2c(c1)OCC(CNCC1COc3ccccc3O1)O2 (centres undefined)	9.4	-6.3	-14.9	4.7	1.0	-25.4
